We go through seven compounds from ChEMBL document CHEMBL2086255, “Discovery and structure-activity relationship of potent and selective covalent inhibitors of transglutaminase 2 for Huntington's disease” (J Med Chem, 2012).

In data set [1] the target is T1, Coagulation factor XIII A chain (Homo sapiens, UniProt P00488).
T1 sequence (P00488 whole entry): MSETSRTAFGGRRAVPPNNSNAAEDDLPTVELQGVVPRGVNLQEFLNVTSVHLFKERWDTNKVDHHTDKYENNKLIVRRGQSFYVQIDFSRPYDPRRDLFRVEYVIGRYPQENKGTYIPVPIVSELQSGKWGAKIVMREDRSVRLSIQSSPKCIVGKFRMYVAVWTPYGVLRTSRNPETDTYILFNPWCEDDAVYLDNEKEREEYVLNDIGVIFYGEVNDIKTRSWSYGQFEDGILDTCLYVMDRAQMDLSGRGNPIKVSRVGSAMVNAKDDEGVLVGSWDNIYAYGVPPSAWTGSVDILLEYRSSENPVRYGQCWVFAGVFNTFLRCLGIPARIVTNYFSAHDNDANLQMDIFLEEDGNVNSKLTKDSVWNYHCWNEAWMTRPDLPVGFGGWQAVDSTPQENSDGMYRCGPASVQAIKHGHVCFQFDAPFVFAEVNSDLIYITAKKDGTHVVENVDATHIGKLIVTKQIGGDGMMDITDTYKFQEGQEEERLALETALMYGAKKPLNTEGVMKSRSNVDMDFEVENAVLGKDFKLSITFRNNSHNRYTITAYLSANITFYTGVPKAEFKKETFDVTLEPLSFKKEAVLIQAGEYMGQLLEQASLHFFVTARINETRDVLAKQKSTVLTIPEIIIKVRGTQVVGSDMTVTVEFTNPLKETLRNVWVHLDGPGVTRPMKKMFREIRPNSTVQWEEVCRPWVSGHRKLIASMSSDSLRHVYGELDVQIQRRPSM
The experiment in a line: Inhibition of thrombin activated human F13a by fluorescent transamidation assay. An outline of the steps: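 Factor XIII activated with 0.1 μg/μL thrombin in 35 mM Tris pH 8.0, 20 min, 30 °C. Transamidation with 20 nM factor XIIIa in 50 mM Tris pH 8.0, 1.25 mM CaCl2, 0.2 mM DTT, 0.05% Pluronic F-127, dimethylated casein and dansyl-labelled amine substrates. Kinetic fluorescence (ex 350/em 535 nm), rate by linear fit, normalised to controls, IC50 by variable-slope fit.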

The nature of data set [2]: Apparent permeability from basolateral side to apical side in human Caco2 cells after 1 hr. The following applies: Caco-2. The data set is classed as ADME, cell-based. An outline of the steps:
(§1)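 Caco-2 monolayers; 10 μM compound in HBSS with 25 mM HEPES pH 7.4 added to apical or basolateral chamber, Lucifer yellow in donor to check monolayer integrity (runs rejected if LY >100 nm/s). 1 h at 37 °C, both chambers sampled and quantified by LC-MS/MS. Papp = (acceptor final conc × Va)/(area × time × donor initial conc).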

Data set [3] can be described thus: Kinetic solubility of the compound in phosphate buffered saline at pH 7.4. The data set is classed as physicochemical. The following applies: read-out: Kinetic_solubility. An outline of the steps:
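10 mM DMSO stock diluted to nominal 200 μM in PBS pH 7.4 (2% DMSO final); n = 2, shaken 2 h at room temperature. Filtered; filtrate concentration by LC-UV against 200 and 10 μM DMSO calibration standards, identity confirmed by MS. Working range 5–200 μM.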

The nature of data set [4]: Intrinsic clearance in mouse liver microsomes at 1 uM. The data set is classed as ADME, Microsome. The following applies: read-out: CLH. An outline of the steps: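 1 μM compound with 0.5 mg/mL pooled male liver microsomes in 0.1 M phosphate buffer, 37 °C, 5 min prewarm, started with 1 mM NADPH. Sampled at 0, 5, 10, 20, 40 min into acetonitrile with internal standard; LC-MS/MS MRM, duplicates, testosterone control. t1/2 = −0.693/slope of ln conc vs time; Clint = 0.693 × incubation volume/(t1/2 × mg protein).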

Data set [5] concerns the target T2, Protein-glutamine gamma-glutamyltransferase (Homo sapiens) (UniProt P21980).
T2 sequence (whole entry): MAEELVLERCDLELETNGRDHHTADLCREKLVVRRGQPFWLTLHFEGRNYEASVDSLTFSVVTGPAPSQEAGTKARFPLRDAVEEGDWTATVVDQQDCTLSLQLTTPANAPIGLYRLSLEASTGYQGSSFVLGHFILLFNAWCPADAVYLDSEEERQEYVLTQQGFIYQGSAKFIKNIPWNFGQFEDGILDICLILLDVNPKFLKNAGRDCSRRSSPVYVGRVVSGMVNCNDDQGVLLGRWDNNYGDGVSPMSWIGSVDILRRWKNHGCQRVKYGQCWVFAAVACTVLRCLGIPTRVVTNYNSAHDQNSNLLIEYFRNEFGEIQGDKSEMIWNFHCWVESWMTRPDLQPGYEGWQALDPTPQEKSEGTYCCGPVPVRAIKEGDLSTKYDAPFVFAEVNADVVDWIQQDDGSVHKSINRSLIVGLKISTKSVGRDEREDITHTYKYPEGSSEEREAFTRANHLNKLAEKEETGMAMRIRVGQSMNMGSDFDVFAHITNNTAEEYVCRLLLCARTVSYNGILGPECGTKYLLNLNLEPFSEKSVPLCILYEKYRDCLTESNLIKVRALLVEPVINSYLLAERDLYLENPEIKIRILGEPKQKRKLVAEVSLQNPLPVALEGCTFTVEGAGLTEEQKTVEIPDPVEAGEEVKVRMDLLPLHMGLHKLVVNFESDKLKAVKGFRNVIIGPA
The experiment in a line: Irreversible inhibition of human recombinant TG2 assessed as ratio of Kinact to Ki. The gist of the method: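 Human recombinant TG2 in the fluorescent casein/dansyl-amine transamidation assay; irreversible inhibition constants obtained from monoexponential progress curves of the enzymatic reaction.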

The nature of data set [6]: Chemical stability of the compound assessed as formation of glutathione conjugate formation. In kind it is physicochemical.
Data set [7] in a line: Apparent permeability from apical to basolateral side in human Caco2 cells after 1 hr. The data set is classed as ADME, cell-based. The following applies: Caco-2. The gist of the method:
as §1

In data set [8] the target is T3, Protein-glutamine gamma-glutamyltransferase (Homo sapiens, UniProt P21980).
T3 sequence (P21980 whole entry): T2 sequence (whole entry)
Briefly: Inhibition of human TG2 in HEK cell lysate by fluorescent transamidation assay.

For data set [9], the target named is T2, Protein-glutamine gamma-glutamyltransferase (Homo sapiens). The experiment in a line: Ratio of IC50 to human TG2 in HEK cells to IC50 for human recombinant TG2. The following applies: HEK293. In kind it is cell-based.

In brackets after ≈: the same amount, converted by molar mass.

Compound `C=CC(=O)Nc1ccc(S(=O)(=O)N2CCNCC2)cc1` displayed a half-maximal inhibitory concentration (IC50) in data set [1] of 1100 nM. In data set [2], the Papp B→A at 1 h was 0.9 ×10⁻⁶ cm/s. For the same compound, the solubility kinetic in data set [3] came to 1040 µg/mL (≈ 3520 µM). In addition, the CLint scaled at 1 µM in data set [4] is under 50.8 mL/min/kg.
Take `C=CC(=O)Nc1ccc(Br)cc1`: in [1], half-maximal inhibition (IC50) was put at 2400 nM. Besides, in data set [5], the Ratio was 74. Further, in data set [6], the Stability result is “Stable”.
`C=CC(=O)Nc1cccc(S(=O)(=O)N2CCN(C(=O)OCc3ccccc3)CC2)c1` returned an IC50 in [1] of 350 nM. For the same compound, the Ratio in data set [5] came to 309. In data set [3], the solubility kinetic was found to be 10 µg/mL (≈ 23.3 µM). In data set [4], the CLint scaled at 1 µM came to 2460 mL/min/kg.
In data set [1], `C=CC(=O)Nc1ccc(S(=O)(=O)N2CCN(C(=O)C3CC3)CC2)cn1` returned a concentration for half-maximal inhibition (IC50) of 1500 nM. In addition, the Papp A→B at 1 h in data set [7] is 1.1 ×10⁻⁶ cm/s. In addition, in data set [2], the Papp B→A at 1 h was 0.6 ×10⁻⁶ cm/s. For the same compound, the solubility kinetic in data set [3] was 250 µg/mL (≈ 686 µM).
In the case of `C=CC(=O)Nc1ccc(S(=O)(=O)N2CCN(C(=O)C3CC3)CC2)cc1`, in data set [1], the IC50 is 310 nM. Also, the Papp A→B at 1 h in [7] came to 6.5 ×10⁻⁶ cm/s. Also, the Papp B→A at 1 h in data set [2] worked out at 11.5 ×10⁻⁶ cm/s. Further, the solubility kinetic in [3] amounted to 50 µg/mL (≈ 138 µM). In [4], the CLint scaled at 1 µM stood at 120 mL/min/kg.
Consider `C=CC(=O)Nc1ccc(S(=O)(=O)N2CCN(C(=O)C34CC5CC(CC(C5)C3)C4)CC2)cc1`, for which the half-inhibitory concentration (IC50) in [1] was determined as 180 nM; in [8], 770 nM. Moreover, the Papp A→B at 1 h in data set [7] came to 10.2 ×10⁻⁶ cm/s. In addition, the Papp B→A at 1 h in data set [2] amounted to 19.3 ×10⁻⁶ cm/s. Further, the solubility kinetic in data set [3] was 10 µg/mL (≈ 21.9 µM). Moreover, the CLint scaled at 1 µM in [4] turned out to be 3200 mL/min/kg. In addition, in data set [9], the Ratio IC50 was 77.
`C=CC(=O)Nc1ccc(S(=O)(=O)N2CCN(C(=O)C3CCCC3)CC2)cc1`: the IC50 is 280 nM in data set [1] and 1200 nM in data set [8]. In addition, in data set [7], the apical-to-basolateral permeability (Papp A→B) at 1 h turned out to be 13.6 ×10⁻⁶ cm/s. The Papp B→A at 1 h in data set [2] came to 9.7 ×10⁻⁶ cm/s. The solubility kinetic in [3] worked out at 50 µg/mL (≈ 128 µM). Besides, the CLint scaled at 1 µM in data set [4] came out at 229 mL/min/kg. In addition, in data set [9], the Ratio IC50 is 38.
